Experiments:
Type in all cases: functional
Staphylococcus aureus = assay: Antibacterial activity against Staphylococcus aureus at 20 mg/mL by agar diffusion method
Summary of the method: (§1)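 Agar diffusion assay with test solutions at 20 mg/mL in DMSO, run alongside tetracycline as reference. Read-out is the diameter of the inhibition zone in mm, reported as an average.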

Enterococcus faecalis = assay: Antibacterial activity against Streptococcus faecalis at 20 mg/mL by agar diffusion method; summary of the method: as §1
Pseudomonas aeruginosa = assay: Antibacterial activity against Pseudomonas aeruginosa at 20 mg/mL by agar diffusion method; summary of the method: as §1
Escherichia coli = assay: Antibacterial activity against Escherichia coli at 20 mg/mL by agar diffusion method; summary of the method: as §1

| Structure (SMILES) | diameter of the inhibition zone (DIZ) (Staphylococcus aureus) [mm] | diameter of the inhibition zone (DIZ) (Enterococcus faecalis) [mm] | diameter of the inhibition zone (DIZ) (Pseudomonas aeruginosa) [mm] | diameter of the inhibition zone (DIZ) (Escherichia coli) [mm] |
| --- | --- | --- | --- | --- |
| COc1ccccc1Cc1cc(-c2ccc(Cl)cc2)n[nH]/c1=N/N=C/c1ccc(OCCOc2ccc(C=O)cc2OC)c(OC)c1 | 12 | 12 | 13 | 13 |
| COc1ccccc1Cc1cc(-c2ccccc2)n[nH]/c1=N/N=C/c1ccc(OCCOc2ccc(C=O)cc2)cc1 | 14 | 12 | 13 | 12 |
| COc1ccc(-c2cc(Cc3ccccc3OC)/c(=N/N=C/c3ccc(OC(C)=O)c(OC)c3)[nH]n2)cc1 | 14 | 13 | 12 | 15 |
| COc1ccc(-c2cc(Cc3ccccc3OC)/c(=N/N=C(\c3ccccc3)c3ccccc3C(=O)O)[nH]n2)cc1 | 18 | 17 | 17 | 16 |
| COc1ccc(-c2cc(Cc3ccccc3OC)/c(=N/N=C/c3ccc(O)c(OC)c3)[nH]n2)cc1 | 12 | 12 | 13 | 12 |
| COc1ccc(-c2cc(Cc3ccccc3OC)/c(=N/N=C/C(O)C(O)C(O)CO)[nH]n2)cc1 (configuration not stated) | 12 | 12 | 11 | 12 |
| COc1ccccc1Cc1cc(-c2ccccc2)n[nH]/c1=N\N=C(C)C | 16 | 16 | 15 | 15 |
| COc1ccccc1Cc1cc(-c2ccc(C)cc2)n[nH]/c1=N/N=C/C(OC(C)=O)C(OC(C)=O)C(COC(C)=O)OC(C)=O (configuration not stated) | 13 | 13 | 12 | 13 |
| COc1ccccc1Cc1cc(-c2ccc(C)cc2)n[nH]\c1=N/N=C(C)/C(C)=N/N=c1/[nH]nc(-c2ccc(C)cc2)cc1Cc1ccccc1OC | 14 | 13 | 14 | 13 |
| COc1ccc(-c2cc(Cc3ccccc3OC)/c(=N\N=C\C(OC(C)=O)C(OC(C)=O)C(OC(C)=O)C(COC(C)=O)OC(C)=O)[nH]n2)cc1 (configuration not stated) | 13 | 14 | 13 | 14 |
| COc1ccccc1Cc1cc(-c2ccccc2)n[nH]/c1=N/N=C/c1cc(OC)c(OCCOc2c(OC)cc(C=O)cc2OC)c(OC)c1 | 14 | 13 | 14 | 12 |
| COc1ccccc1Cc1cc(-c2ccccc2)n[nH]/c1=N\N=C(c1ccccc1)c1ccccc1 | 13 | 13 | 13 | 12 |
| COc1ccc(-c2cc(Cc3ccccc3OC)/c(=N\N=C\c3ccc(OCCOc4ccc(C=O)cc4OC)c(OC)c3)[nH]n2)cc1 | 10 | 10 | 10 | 11 |
| COc1ccccc1Cc1cc(-c2ccccc2)n[nH]/c1=N\N=C(/C)c1ccccc1 | 13 | 13 | 12 | 12 |
| COc1ccccc1Cc1cc(-c2ccc(Cl)cc2)n[nH]/c1=N\N=C\C(O)C(O)C(O)CO (configuration not stated) | 16 | 17 | 15 | 16 |
| COc1ccc(-c2cc(Cc3ccccc3OC)/c(=N/N=C(\C)C(C)=O)[nH]n2)cc1 | 13 | 13 | 13 | 13 |
| COc1ccc(-c2cc(Cc3ccccc3OC)/c(=N/N=C/C(O)C(O)C(O)C(O)CO)[nH]n2)cc1 (configuration not stated) | 16 | 15 | 14 | 15 |
| CN(C)[C@@H]1C(O)=C(C(N)=O)C(=O)[C@@]2(O)C(O)=C3C(=O)c4c(O)cccc4[C@@](C)(O)[C@H]3C[C@@H]12 [TETRACYCLINE] | 20 | 26 | 24 | 22 |

— ChEMBL document CHEMBL1158355, “Novel pyridazine derivatives: Synthesis and antimicrobial activity evaluation” (2009)
